Values after ≈ are worked out from the molar mass of the structure shown.
How the values were obtained:
[1] = tested on: Streptococcus oralis; test: Antimicrobial activity against Streptococcus oralis HK587 with gyrA Ser114Gly, and parC Ser52Gly, Asn91Asp mutation by broth dilution method; format: functional
Procedure, shortened: (§1)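 Ciprofloxacin and levofloxacin MICs were determined by broth dilution following CLSI (formerly NCCLS) guidance. S. pneumoniae ATCC 6303 and ATCC 49619 served as control strains. Reference strains were S. mitis ATCC 49456 and S. oralis ATCC 10557. The clinical isolates came from patients at a Hong Kong teaching hospital.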

[2] = tested on: Streptococcus oralis; test: Antimicrobial activity against Streptococcus oralis HK122 with gyrA Ser114Gly, and parC Ser52Gly, Asn91Asp mutation by broth dilution method; format: functional; procedure, shortened: as §1
[3] = tested on: Streptococcus pneumoniae; test: Antimicrobial activity against atypical Streptococcus pneumoniae L11 with parC Ser52Gly, Asn91Asp, Glu135Asp mutation by broth dilution method
[4] = tested on: Streptococcus oralis; test: Antimicrobial activity against Streptococcus oralis HK62 with gyrA Ser114Gly, and parC Ser52Gly, Asn91Asp mutation by broth dilution method; format: functional; procedure, shortened: as §1
[5] = tested on: Streptococcus viridans; test: Antimicrobial activity against Viridans streptococcus L26 gyrA Ser81Phe and parC Lys137Asn mutation by broth dilution method; format: functional; procedure, shortened: as §1
[6] = tested on: Streptococcus mitis; test: Antimicrobial activity against Streptococcus mitis ATCC 49456 with gyrA Ser114Gly, and parC Ser52Gly, Asn91Asp, Glu135Asp mutation by broth dilution method; format: functional; procedure, shortened: as §1
[7] = tested on: Streptococcus oralis; test: Antimicrobial activity against Streptococcus oralis HK553 with gyrA Ser114Gly, and parC Ser52Gly, Asn91Asp mutation by broth dilution method; format: functional; procedure, shortened: as §1
[8] = tested on: Streptococcus oralis; test: Antimicrobial activity against Streptococcus oralis HK312 with gyrA Ser114Gly, and parC Ser52Gly, Asn91Asp mutation by broth dilution method; format: functional; procedure, shortened: as §1
[9] = tested on: Streptococcus pneumoniae; test: Antimicrobial activity against atypical Streptococcus pneumoniae L1 with gyrA Ser81Phe and parC Ser79Phe, Glu96Asp, Lys197Asn mutation by broth dilution method
[10] = tested on: Streptococcus mitis; test: Antimicrobial activity against Streptococcus mitis HK137453 with gyrA Ser114Gly, and parC Ser52Gly, Asn91Asp mutation by broth dilution method; format: functional; procedure, shortened: as §1
[11] = tested on: Streptococcus mitis; test: Antimicrobial activity against Streptococcus mitis HK125807 with gyrA Ser114Gly, and parC Ser52Gly, Asn91Asp mutation by broth dilution method; format: functional; procedure, shortened: as §1
[12] = tested on: Streptococcus pneumoniae; test: Antimicrobial activity against Streptococcus pneumoniae L24 with gyrA Ser81Phe, gyrB Ser494Thr, parC Asp83Asn, Lys137Asn and parE Ile460Val mutation by broth dilution method
[13] = tested on: Streptococcus mitis; test: Antimicrobial activity against Streptococcus mitis HK467 with gyrA Ser114Gly, Leu155Val and parC Ser52Gly, Asn91Asp, mutation by broth dilution method; format: functional; procedure, shortened: as §1
[14] = tested on: Streptococcus pneumoniae; test: Antimicrobial activity against Streptococcus pneumoniae L14 with parC Lys137Asn and parE Ile460Val mutation by broth dilution method
[15] = tested on: Streptococcus oralis; test: Antimicrobial activity against Streptococcus oralis HK300 with gyrA Ser114Gly, and parC Ser52Gly, Asn91Asp mutation by broth dilution method; format: functional; procedure, shortened: as §1
[16] = tested on: Streptococcus viridans; test: Antimicrobial activity against Viridans streptococcus L18 with gyrA Ser114Gly, Asp142Asn, gyrB Ser494Thr and parE Ile460Val mutation by broth dilution method; format: functional; procedure, shortened: as §1
[17] = tested on: Streptococcus oralis; test: Antimicrobial activity against Streptococcus oralis HK417 with gyrA Ser114Gly, and parC Ser52Gly, Asn91Asp mutation by broth dilution method; format: functional; procedure, shortened: as §1
[18] = tested on: Streptococcus oralis; test: Antimicrobial activity against Streptococcus oralis HK232 with gyrA Ser114Gly, and parC Ser52Gly, Asn91Asp mutation by broth dilution method; format: functional; procedure, shortened: as §1
[19] = tested on: Streptococcus pneumoniae; test: Antimicrobial activity against atypical Streptococcus pneumoniae L3 with parC Lys137Asn mutation by broth dilution method
[20] = tested on: Streptococcus mitis; test: Antimicrobial activity against Streptococcus mitis HK677 with gyrA Ser81Leu, Ser114Gly, gyrB Ser494Thr, parC Ser52Gly, Asp83Tyr, Asn91Asp and parE Arg447Ser mutation by broth dilution method; format: functional; procedure, shortened: as §1
[21] = tested on: Streptococcus viridans; test: Antimicrobial activity against Viridans streptococcus L16 with gyrA Ser114Gly, gyrB Ser494Thr and parC Ser52Gly, Asn91Asp mutation by broth dilution method; format: functional; procedure, shortened: as §1
[22] = tested on: Streptococcus pneumoniae; test: Antimicrobial activity against atypical Streptococcus pneumoniae L10 with gyrA Ser81Phe and parC Lys197Asn mutation by broth dilution method
[23] = tested on: Streptococcus oralis; test: Antimicrobial activity against Streptococcus oralis HK123 with gyrA Ser114Gly, and parC Ser52Gly, Asn91Asp mutation by broth dilution method; format: functional; procedure, shortened: as §1
[24] = tested on: Streptococcus pneumoniae; test: Antimicrobial activity against Streptococcus pneumoniae L6 with gyrA Ser81Phe, parC Lys137Asn and parE Ile460Val mutation by broth dilution method
[25] = tested on: Streptococcus viridans; test: Antimicrobial activity against Viridans streptococcus L2 with gyrA Ser114Gly, gyrB Ser494Thr and parC Ser52Gly, Asn91Asp mutation by broth dilution method; format: functional; procedure, shortened: as §1
[26] = tested on: Streptococcus mitis; test: Antimicrobial activity against Streptococcus mitis HK141 with gyrA Ser114Gly, and parC Ser52Gly, Asn91Asp mutation by broth dilution method; format: functional; procedure, shortened: as §1
[27] = tested on: Streptococcus oralis; test: Antimicrobial activity against Streptococcus oralis HK299 with gyrA Ser114Gly, and parC Ser52Gly, Asn91Asp mutation by broth dilution method; format: functional; procedure, shortened: as §1
[28] = tested on: Streptococcus oralis; test: Antimicrobial activity against Streptococcus oralis HK579 with gyrA Ser114Gly, and parC Ser52Gly, Asn91Asp mutation by broth dilution method; format: functional; procedure, shortened: as §1
[29] = tested on: Streptococcus mitis; test: Antimicrobial activity against Streptococcus mitis HK260 with gyrA Ser114Gly, and parC Ser52Gly, Asn91Asp mutation by broth dilution method; format: functional; procedure, shortened: as §1

Compound `O=C(O)c1cn(C2CC2)c2cc(N3CCNCC3)c(F)cc2c1=O` [CIPROFLOXACIN] has an MIC [1] of 4 µg/mL (≈ 12.1 µM), an MIC [2] of 4 µg/mL (≈ 12.1 µM) and an MIC [3] of 8 µg/mL (≈ 24.1 µM). For the same compound, the MIC [4] was 4 µg/mL (≈ 12.1 µM), the MIC [5] was 16 µg/mL (≈ 48.3 µM) and the MIC [6] was 1 µg/mL (≈ 3.02 µM). The MIC [7] was 2 µg/mL (≈ 6.04 µM), the MIC [8] was 4 µg/mL (≈ 12.1 µM) and the MIC [9] was greater than 32 µg/mL. The MIC [10] was 2 µg/mL (≈ 6.04 µM), the MIC [11] was 2 µg/mL (≈ 6.04 µM) and the MIC [12] was no less than 16 µg/mL. The MIC [13] was 2 µg/mL (≈ 6.04 µM), the MIC [14] was 4 µg/mL (≈ 12.1 µM) and the MIC [15] was 4 µg/mL (≈ 12.1 µM). For the same compound, the MIC [16] was 4 µg/mL (≈ 12.1 µM), the MIC [17] was 2 µg/mL (≈ 6.04 µM) and the MIC [18] was 2 µg/mL (≈ 6.04 µM). It also gave an MIC [19] of 4 µg/mL (≈ 12.1 µM), an MIC [20] of 128 µg/mL (≈ 386 µM) and an MIC [21] of 4 µg/mL (≈ 12.1 µM). It also gave an MIC [22] of 4 µg/mL (≈ 12.1 µM), an MIC [23] of 4 µg/mL (≈ 12.1 µM) and an MIC [24] of 8 µg/mL (≈ 24.1 µM). It also gave an MIC [25] of 4 µg/mL (≈ 12.1 µM), an MIC [26] of 1 µg/mL (≈ 3.02 µM) and an MIC [27] of 4 µg/mL (≈ 12.1 µM). For the same compound, the MIC [28] was 4 µg/mL (≈ 12.1 µM) and the MIC [29] was less than 0.5 µg/mL.

From ChEMBL document CHEMBL1155167, “Fluoroquinolone resistance in atypical pneumococci and oral streptococci: evidence of horizontal gene transfer of fluoroquinolone resistance determinants from Streptococcus pneumoniae” (2007)
